In brackets after ≈: the same amount, converted by molar mass. Entries after “also recorded” stand apart in the source; their conditions may differ. Read-outs that look alike come from different tables or passages of the source.
Experiments:
Stability observation = type: physicochemical
P. falciparum strain Dd2 = test: Malstat assay, growth inhibition of P. falciparum Dd2; type: cell-based, Plasmodium falciparum; details: for Selectivity index SI (Dd2): CC50 (MCF7)/IC50 (Dd2); for IC50: Plasmodium falciparum, DD2, read-out: Mean IC50 ± SD Dd2
[1] = system: P. falciparum strain NF54; test: Malstat assay, growth inhibition of P. falciparum NF54; type: cell-based, Plasmodium falciparum; details: for Selectivity index SI (NF54): CC50 (MCF7)/IC50 (NF54); for times more potent than tryptanthrin: CQ-sensitive strain; for IC50: Plasmodium falciparum; for gain in activity over the parent compound tryptanthrin: mono-derivatization at position 8, strain not stated
MTT cytotoxicity assay = type: cell-based; details: human, MCF-7 cells
[2] = system: P. falciparum NF54 mature gametocytes; test: Exflagellation assay; type: cell-based, Plasmodium falciparum; details: compound at IC90 concentration, 15 min and 24 h incubation
Outline: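 Mature NF54 gametocyte cultures (from day 13) were split into two flasks, one with test compound and one with DMSO only. Aliquots taken after 15 min at 37 °C and after 24 h were activated with xanthurenic acid for 15 min, pelleted, and resuspended in medium containing 100 µM xanthurenic acid. Exflagellation centres were counted in 30 fields relative to the DMSO control. The experiment was run twice, on separately seeded cultures.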

Solubility in DMSO = type: physicochemical; details: organic solvent or mixture
[3] = system: P. falciparum NF54 gametocytes; test: Gametocyte toxicity test; type: cell-based, Plasmodium falciparum; details: nanomolar concentrations, positive control
Outline: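 NF54 was seeded at 1–2% parasitemia and 5% hematocrit in RPMI/HEPES/hypoxanthine/bicarbonate with 10% human serum, under 5% O2/5% CO2/90% N2 at 37 °C, with medium changed daily. Stage II gametocytes were plated in triplicate with compound for 48 h, then kept in compound-free medium to day 7. Stage IV–V gametocytes per 1000 erythrocytes were counted on Giemsa smears and normalised to the DMSO control; means were compared by one-way ANOVA with Tukey's test.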

[4] = NF54, read-out: Mean IC50 ± SD NF54
[5] = DD2|NF54, read-out: IC50 (considered not effective)

In the case of `O=C1c2ccccc2-n2c1nc1ccc([N+](=O)[O-])cc1c2=O` [2-Nitrotryptanthrin], the stability (Stability observation) is reported as “highly unstable”.

For `O=C1c2cc(Br)ccc2-n2c1nc1cc(Cl)ccc1c2=O` [BT1, 8-Bromo-3-chloro-indolo [2,1-b] quinazoline-6,12-dione], the “Selectivity index SI (Dd2)” value (P. falciparum strain Dd2) was 10, the IC50 (P. falciparum strain Dd2) was 238 ± 80 nM and the “Selectivity index SI (NF54)” value [1] was 66. The “times more potent than tryptanthrin” value [1] was “at least 5”, the IC50 [1, 4] was 36 ± 17 nM and the CC50 (MTT cytotoxicity assay) was 2380 ± 1 nM.

With `O=C1c2cc(Br)ccc2-n2c1nc1ccc(Cl)cc1c2=O` [BT2, 8-Bromo-2-chloro-indolo [2,1-b] quinazoline-6,12-dione] the “Selectivity index SI (Dd2)” value (P. falciparum strain Dd2) was greater than 800, the IC50 (P. falciparum strain Dd2) was 123 ± 62 nM and the “Selectivity index SI (NF54)” value [1] was greater than 2000. For the same molecule, the “times more potent than tryptanthrin” value [1] was “at least 5”, the IC50 [1, 4] was 36 ± 24 nM and the CC50 (MTT cytotoxicity assay) was greater than 100000 nM.

For `COc1cc2nc3n(c(=O)c2cc1OC)-c1ccc(Br)cc1C3=O` [BT3, 8-Bromo-2,3-dimethoxy-indolo[2,1-b]quinazoline-6,12-dione], the “Selectivity index SI (Dd2)” value (P. falciparum strain Dd2) was greater than 100, the IC50 (P. falciparum strain Dd2) was 761 ± 194 nM and the “Selectivity index SI (NF54)” value [1] was greater than 1000. It also gave an IC50 [1, 4] of 88 ± 41 nM and a CC50 (MTT cytotoxicity assay) greater than 100000 nM.

For `O=C(O)c1ccc2c(=O)n3c(nc2c1)C(=O)c1cc(Br)ccc1-3` [BT4, 8-Bromo-6,12-dioxo-6,12-dihydro-indolo[2,1-b] quinazoline-3-carboxylic acid], the IC50 (P. falciparum strain Dd2) was greater than 50000 nM, the IC50 [1, 5] was greater than 50000 nM and the IC50 [1, 4] was greater than 50000 nM. It also gave a CC50 (MTT cytotoxicity assay) of 71000 ± 39700 nM.

With `COC(=O)c1ccc2c(=O)n3c(nc2c1)C(=O)c1cc(Br)ccc1-3` [BT5, 8-Bromo-6,12-dioxo-6,12-dihydro-indolo[2,1-b] quinazoline-3-carboxylic acid methylester] the “Selectivity index SI (Dd2)” value (P. falciparum strain Dd2) was 40, the IC50 (P. falciparum strain Dd2) was 287 ± 24 nM and the “Selectivity index SI (NF54)” value [1] was 70.9. For the same molecule, the IC50 [1, 4] was 162 ± 93 nM and the CC50 (MTT cytotoxicity assay) was 11500 ± 5420 nM.

In the case of `CCN(CC)CCCC(C)Nc1ccnc2cc(Cl)ccc12` (stereo not drawn) [CQ, Chloroquine, reference compound], the IC50 (P. falciparum strain Dd2) is reported as 294 ± 30 nM, the “times more potent against CQ-sensitive strain compared with the resistant strain” value ([1]; CQ-sensitive versus CQ-resistant strain) is reported as 13 and the IC50 ([1]; NF54) is reported as 20 nM. For the same molecule, the IC50 [1, 4] was 21 ± 2 nM and the CC50 (MTT cytotoxicity assay) was greater than 100000 nM.

In the case of `Cc1ccc2c(c1)C(=O)c1nc3ccccc3c(=O)n1-2` [Compound T1, 8-Methyl-indolo [2,1-b] quinazoline-6,12-dione], the “Selectivity index SI (Dd2)” value (P. falciparum strain Dd2) is reported as greater than 400, the IC50 (P. falciparum strain Dd2) is reported as 216 ± 116 nM and the “Selectivity index SI (NF54)” value [1] is reported as greater than 1000. The IC50 [1, 4] was 85 ± 37 nM, the “gain in activity over the parent compound tryptanthrin” value [1] was “approximately three times” and the CC50 (MTT cytotoxicity assay) was greater than 100000 nM.

With `O=C1c2cc(Br)ccc2-n2c1nc1ccccc1c2=O` [Compound T2, 8-Bromo-indolo [2,1-b] quinazoline-6,12-dione] the “Selectivity index SI (Dd2)” value (P. falciparum strain Dd2) was 110.2, the IC50 (P. falciparum strain Dd2) was 95 ± 58 nM and the “Selectivity index SI (NF54)” value [1] was 129.3. For the same molecule, the IC50 [1, 4] was 81 ± 8 nM, the “gain in activity over the parent compound tryptanthrin” value [1] was “approximately three times” and the CC50 (MTT cytotoxicity assay) was 10500 ± 1520 nM.

For `Cc1cccc2c1C(=O)c1nc3ccccc3c(=O)n1-2` [Compound T3, 7-Methyl-indolo [2,1-b] quinazoline-6,12-dione], the “Selectivity index SI (Dd2)” value (P. falciparum strain Dd2) was 29.3, the IC50 (P. falciparum strain Dd2) was 602 ± 115 nM and the “Selectivity index SI (NF54)” value [1] was 39.2. It also gave an IC50 [1, 4] of 450 ± 98 nM and a CC50 (MTT cytotoxicity assay) of 17600 ± 300 nM.

For `O=C1c2cc([N+](=O)[O-])ccc2-n2c1nc1ccccc1c2=O` [Compound T4, 8-Nitro-indolo [2,1-b] quinazoline-6,12-dione], the “Selectivity index SI (Dd2)” value (P. falciparum strain Dd2) was 29, the IC50 (P. falciparum strain Dd2) was 165 ± 55 nM and the “Selectivity index SI (NF54)” value [1] was 45.1. The IC50 [1, 4] was 106 ± 38 nM, the “gain in activity over the parent compound tryptanthrin” value [1] was “approximately three times” and the CC50 (MTT cytotoxicity assay) was 4780 ± 490 nM.

In the case of `O=C1c2cc(F)ccc2-n2c1nc1ccccc1c2=O` [Compound T6, 8-Fluoro-indolo [2,1-b] quinazoline-6,12-dione], the “Selectivity index SI (Dd2)” value (P. falciparum strain Dd2) is reported as 175.6, the IC50 (P. falciparum strain Dd2) is reported as 100 ± 15 nM and the “Selectivity index SI (NF54)” value [1] is reported as 306.5. For the same molecule, the “times more potent than tryptanthrin” value [1] was “at least 5”, the IC50 [1, 4] was 57 ± 10 nM and the “gain in activity over the parent compound tryptanthrin” value [1] was “approximately three times”. The CC50 (MTT cytotoxicity assay) was 17500 ± 650 nM.

In the case of `O=C1c2cc(Cl)ccc2-n2c1nc1ccccc1c2=O` [Compound T7, 8-Chloro-indolo [2,1-b] quinazoline-6,12-dione], the “Selectivity index SI (Dd2)” value (P. falciparum strain Dd2) is reported as 158.5, the IC50 (P. falciparum strain Dd2) is reported as 172 ± 18 nM and the “Selectivity index SI (NF54)” value [1] is reported as 286.1. For the same molecule, the IC50 [1, 4] was 95 ± 33 nM, the “gain in activity over the parent compound tryptanthrin” value [1] was “approximately three times” and the CC50 (MTT cytotoxicity assay) was 27200 ± 6680 nM.

In the case of `O=C1c2ccccc2-n2c1nc1cc(Cl)ccc1c2=O` [Compound T8, 3-Chloro-indolo [2,1-b] quinazoline-6,12-dione], the “reduction of exflagellation of microgametes” value [2] is reported as “neither tryptanthrin nor T8 were able to significantly inhibit the exflagellation; also recorded: no influence on exflagellation”, the “Selectivity index SI (Dd2)” value (P. falciparum strain Dd2) is reported as 103.5 and the IC50 (P. falciparum strain Dd2) is reported as 165 ± 81 nM. For the same molecule, the “Selectivity index SI (NF54)” value [1] was 186, the IC50 [1, 4] was 92 ± 3 nM and the CC50 (MTT cytotoxicity assay) was 17100 ± 4260 nM.

In the case of `O=C1c2cc([N+](=O)[O-])ccc2-n2c1nc1cc(Cl)ccc1c2=O` [NT1, 3-Chloro-8-nitro-indolo [2,1-b] quinazoline-6,12-dione], the solubility (Solubility in DMSO) is reported as 10 mM (≈ 3280 µg/mL), the “Selectivity index SI (Dd2)” value (P. falciparum strain Dd2) is reported as 168.7 and the “times more active than tryptanthrin” value (P. falciparum strain Dd2; CQ-resistant strain) is reported as 3.3. For the same molecule, the IC50 (P. falciparum strain Dd2) was 31 ± 5 nM, the “Selectivity index SI (NF54)” value [1] was 155.9 and the “times more potent than tryptanthrin” value [1] was “at least 5”. For the same molecule, the IC50 ([1]; NF54) was 30 nM, the IC50 [1, 4] was 33 ± 4 nM and the CC50 (MTT cytotoxicity assay) was 5150 ± 110 nM.

With `O=C1c2cc([N+](=O)[O-])ccc2-n2c1nc1ccc(Cl)cc1c2=O` [NT2, 2-Chloro-8-nitro-indolo [2,1-b] quinazoline-6,12-dione] the “Selectivity index SI (Dd2)” value (P. falciparum strain Dd2) was 136.5, the IC50 (P. falciparum strain Dd2) was 91 nM and the “Selectivity index SI (NF54)” value [1] was 96.7. It also gave an IC50 [1, 4] of 129 ± 22 nM and a CC50 (MTT cytotoxicity assay) of 12500 ± 230 nM.

For `COc1cc2nc3n(c(=O)c2cc1OC)-c1ccc([N+](=O)[O-])cc1C3=O` [NT3, 2,3-Dimethoxy-8-nitro-indolo [2,1-b] quinazoline-6,12-dione], the “Selectivity index SI (Dd2)” value (P. falciparum strain Dd2) was 113.2, the IC50 (P. falciparum strain Dd2) was 134 ± 47 nM and the “Selectivity index SI (NF54)” value [1] was 53.6. For the same molecule, the IC50 [1, 4] was 283 ± 93 nM and the CC50 (MTT cytotoxicity assay) was 15200 ± 4410 nM.

`O=C(O)c1ccc2c(=O)n3c(nc2c1)C(=O)c1cc([N+](=O)[O-])ccc1-3` [NT4, 8-Nitro-6,12-dioxo-6,12-dihydro-indolo[2,1-b]quinazoline-3-carboxylic acid] showed an IC50 (P. falciparum strain Dd2) greater than 50000 nM, an IC50 [1, 5] greater than 50000 nM and an IC50 [1, 4] greater than 50000 nM. For the same molecule, the CC50 (MTT cytotoxicity assay) was greater than 100000 nM.

For `COC(=O)c1ccc2c(=O)n3c(nc2c1)C(=O)c1cc([N+](=O)[O-])ccc1-3` [NT5, 8-Nitro-6,12-dioxo-6,12-dihydro-indolo[2,1-b] quinazoline-3-carboxylic acid methyl ester], the “Selectivity index SI (Dd2)” value (P. falciparum strain Dd2) was 72.1, the IC50 (P. falciparum strain Dd2) was 166 ± 36 nM and the “Selectivity index SI (NF54)” value [1] was 71.7. It also gave an IC50 [1, 4] of 167 ± 67 nM and a CC50 (MTT cytotoxicity assay) of 12000 ± 500 nM.

For `O=C1c2cc([N+](=O)[O-])ccc2-n2c1nc1cc(Br)ccc1c2=O` [NT6, 3-Bromo-8-nitro-indolo [2,1-b] quinazoline-6,12-dione], the “Selectivity index SI (Dd2)” value (P. falciparum strain Dd2) was 174, the IC50 (P. falciparum strain Dd2) was 101 ± 68 nM and the “Selectivity index SI (NF54)” value [1] was 243.3. It also gave an IC50 [1, 4] of 72 ± 23 nM and a CC50 (MTT cytotoxicity assay) of 17500 ± 770 nM.

With `O=C1c2ccccc2-n2c1nc1ccccc1c2=O` [TRYP, indolo-[2,1-b]-quinazoline-6, 12-Dione, reference compound] the IC50 (P. falciparum strain Dd2) was 114 ± 17 nM, the IC50 [1, 4] was 288 ± 87 nM and the CC50 (MTT cytotoxicity assay) was 45900 ± 700 nM.

For `CC[C@H](C)[C@H](NC(=O)[C@H]([C@@H](C)CC)N(C)C(C)=O)C(=O)N[C@H](C(=O)N[C@@H](CC(C)C)C(=O)[C@@]1(C)CO1)[C@@H](C)O` [epoxomicin], the “effect on gametocytes in culture” value [3] was “fully eliminate the gametocytes”.
